In the library only some 2.7% were active in any assay of this set; here they are far more common.
IMP-1 inh-1 = IMP-1 metallo-beta-lactamase inhibitors, primary screen, biochemical, epi-absorbance readout, Pseudomonas aeruginosa enzyme. inhibition, % at 5.6 µM. 290,000 compounds, 0.45% hits. metallo-beta-lactamase IMP-1 (Pseudomonas aeruginosa). purified IMP-1, nitrocefin hydrolysis, epi-absorbance fluorescence. AID 1556, 2009;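 active = inhibition above the mean plus 3 SD of all compounds in the same screening run, cut at about 4.5% in these data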;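 also: 0% = IMP-1 with DMSO and 100% = DMSO wells lacking enzyme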
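Assay system: purified IMP-1; Quantity: IMP-1 0.2 nM before substrate addition; Medium: HEPES buffer pH 7.1 with ZnSO4 and Brij 35; Incubation: 15 min enzyme–compound preincubation, then 25 min nitrocefin reaction, 25 °C; Signal: fluorescence quenching readout, ex 480/em 530 nm; Controls: DMSO with and without IMP-1; Repeats: singlicate testing.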
Fh CTSL1 inh = Fasciola hepatica cathepsin L1 inhibitors, primary screen, counter-screen for PFM18AAP inhibitor project, biochemical, QFRET, fluorogenic peptide substrate. inhibition, % at 5.96 µM. 300,000 compounds, 0.49% hits. recombinant F. hepatica cathepsin L1, Z-Leu-Arg-MCA fluorescence;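 active = inhibition above the mean of all tested compounds plus 3 SD, set per screening campaign, cut at about 17% in these data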;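 also: 0% = plate median of test compound wells and 100% = 1 µM Z-Phe-Ala-diazomethylketone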
VIM-2 inhibitor = VIM-2 metallo-beta-lactamase inhibitors, primary screen, biochemical, epi-absorbance readout, Pseudomonas aeruginosa enzyme | purified VIM-2, nitrocefin hydrolysis, epi-absorbance fluorescence | inhibition, % at 5.6 µM | 290,000 compounds, 0.89% hits;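 active = inhibition above the mean of all tested compounds plus 3 SD, cutoff set per screening run, cut at about 7.5% in these data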;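 also: red hydrolysis product quenches plate fluorescence so inhibitors raise well fluorescence; 0% = enzyme with DMSO and 100% = DMSO without enzyme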
PfM18AAP inh = PfM18AAP inhibitors, malaria aminopeptidase, primary screen, biochemical, QFRET, recombinant enzyme | inhibition, % at 7.35 µM | H-Glu-NHMec fluorogenic cleavage | 290,000 compounds, 1.2% hits | M18 aspartyl aminopeptidase (Plasmodium falciparum 3D7);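 active = inhibition above the campaign mean inhibition over all tested compounds plus 3 SD, cut at about 28% in these data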;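 also: 0% = plate median of test compound wells and 100% = 2 mM ZnCl2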
IMP-1 inh-2 = IMP-1 metallo-beta-lactamase inhibitors, confirmation, selectivity assay for selective VIM-2 inhibitor project, biochemical, epi-absorbance readout, triplicate; shares compounds with VIM-2 inhibitor; inhibition, % at 5.6 µM; AID 1856, 2009; 1,300 tested, under 10 active; purified IMP-1, nitrocefin hydrolysis, epi-absorbance fluorescence; call rule not given here;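 also: 0% = enzyme with vehicle and 100% = vehicle without enzyme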
VIM-2 FRET inh = VIM-2 inhibitors in FRET format, confirmation, artefact control for selective VIM-2 inhibitor project, biochemical, epi-absorbance artifact exclusion. shares compounds with VIM-2 inhibitor. 1,300 compounds, 23% hits. inhibition, % at 5.6 µM. purified VIM-2, CCF2 FRET substrate hydrolysis;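 active = inhibition above the mean of all tested compounds plus 3 SD, cut at about 19% in these data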;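 also: 0% = VIM-2 plus DMSO and 100% = no enzyme wells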
TEM-1 inh = TEM-1 serine beta-lactamase inhibitors, counter-screen for VIM-2 inhibitor project, biochemical, epi-absorbance, HTS | Purified TEM-1, nitrocefin hydrolysis, epi-absorbance fluorescence | 1,300 compounds, 3% hits | inhibition, % at 5.6 µM | shares compounds with VIM-2 inhibitor | AID 1866, 2009;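 active = inhibition above that campaign's mean inhibition plus 3 SD, cut at about 0.46% in these data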;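 also: 0% = TEM-1 with DMSO and 100% = TEM-1 with 100 µM potassium clavulanate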
Target sequence (P62593 whole entry, looked up): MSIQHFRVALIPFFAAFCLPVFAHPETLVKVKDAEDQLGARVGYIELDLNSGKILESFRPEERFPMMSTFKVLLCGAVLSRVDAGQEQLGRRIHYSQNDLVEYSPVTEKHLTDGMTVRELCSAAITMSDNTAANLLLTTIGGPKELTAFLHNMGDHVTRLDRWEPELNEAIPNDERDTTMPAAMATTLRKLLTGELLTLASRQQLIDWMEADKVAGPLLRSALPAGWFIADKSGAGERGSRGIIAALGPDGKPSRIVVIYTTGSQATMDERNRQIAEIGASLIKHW
VIM-2 inh conf = VIM-2 metallo-beta-lactamase inhibitors, confirmation, biochemical, epi-absorbance, hits shared with IMP-1 screen | purified VIM-2, nitrocefin hydrolysis | 1,300 compounds, 96% hits | shares compounds with VIM-2 inhibitor | inhibition, % at 5.6 µM;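 active = inhibition of the VIM-2 beta-lactamase enzyme above about 11% from the earlier first-round screen, limit read from the data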;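 also: 0% = VIM-2 with DMSO and 100% = buffer wells without enzyme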
Active calls of the source: *; x = not tested or not shown.

SMILES	IMP-1 inh-1	Fh CTSL1 inh	VIM-2 inhibitor	PfM18AAP inh	IMP-1 inh-2	VIM-2 FRET inh	TEM-1 inh	VIM-2 inh conf
Cc1cc(C)c2c(n1)sc1c(N3CCN(C)CC3)ncnc12	-0.7	2.3	13.0*	-10.8	-1.9	-0.4	-4.3	21.3*
CCc1ccc(O)c(N=Cc2cccc(C)c2O)c1	-3.1	1.4	-1.8	13.3	x	x	x	x
O=C(Nc1ccc(-n2ccnc2P(=O)(O)c2ccccc2)cc1)c1ccccc1Cl	-2.8	6.3	14.8*	8.7	-3.5	29.4*	-4.5	20.8*
Oc1oc(-c2ccccc2)nc1C=Nc1cccc2ccccc12	-1.4	-0.1	-1.4	7.4	x	x	x	x
COc1cnc(-c2ccccn2)nc1Oc1ccc(F)cc1F	-4.6	-0.9	18.2*	4.2	-4.6	-29.8	-4.1	28.6*
Cc1cccc(CCN(CC(=O)NCc2ccc(F)cc2)C(=O)c2csnn2)c1	-2.6	-0.1	-3.8	-1.9	x	x	x	x
CCOC(=O)C1CCCN(C(=O)c2cc3c(C)nc4ccccc4c3o2)C1 (configuration not stated)	-4.9	0.2	7.9*	6.0	x	x	x	x
Cc1ccc(NC(=O)c2sc3nc[nH]c(=O)c3c2C)c(C)c1	-1.7	11.4	-2.0	-1.4	x	x	x	x
N#CCn1c(Cc2ccccc2)nc2ccccc2c1=O	-1.7	x	-2.8	5.2	x	x	x	x
Cc1ccc(CNC(=O)CCNS(=O)(=O)c2cccc3nsnc23)cc1	-2.5	-3.7	-3.0	1.6	x	x	x	x
O=C(O)c1nn(-c2ccc(F)cc2)ccc1=O	-5.0	0.7	-0.7	10.6	x	x	x	x
Cc1c(OCC(=O)NCCCN2CCOCC2)ccc2c1oc(=O)c1ccccc12	-1.6	3.5	25.5*	-7.5	-0.9	0.9	-4.2	37.5*
Cc1ccc2nc3c(cc(C(=O)NCC4CCCO4)n3C)c(=O)n2c1 (configuration not stated)	-2.4	x	0.6	-3.6	x	x	x	x
Oc1[nH]c2ccccc2c1C=Nc1ccccc1	-1.0	2.4	12.3*	5.8	-1.7	25.0*	-4.2	21.0*
S=c1[nH]nc(-c2cccs2)n1C1CCCCC1	-0.3	-9.1	42.3*	-2.8	-2.3	62.9*	-7.0	47.2*
O=C(Cc1c(F)cccc1Cl)Nc1cccc(S(=O)(=O)NC2=NCCCCC2)c1	x	-4.5	x	x	x	x	x	x
Cc1ccc(-c2nn3cnnc3c3ccccc23)cc1C	-1.2	0.6	23.5*	0.3	0.2	5.5	1.6*	39.0*
CCOC(=O)c1sc(NC(=O)CCN2CCN(C)CC2)c(C(=O)OCC)c1C	-2.4	0.1	16.0*	7.8	-3.2	1.4	-7.3	47.7*
CC(C)N1CCc2c(sc(NC(=O)c3cc(-c4cccs4)nc4ccccc34)c2C(N)=O)C1	-2.1	3.5	19.8*	3.6	-1.9	12.5	-4.0	46.2*
Cc1ccc(OCC(=O)Nc2cccc(S(=O)(=O)N3CCCCCC3)c2)cc1C	x	-0.9	x	x	x	x	x	x
COc1ccc(C(C(=O)NC2CCCCC2)N(C(=O)CCl)c2ccc(Cl)cc2)cc1 (configuration not stated)	-3.8	3.2	-3.7	-5.8	x	x	x	x
CCN(CC)CCCNc1nc2ccccc2c2nc(-c3ccncc3)nn12	-1.1	1.6	27.9*	0.4	-2.9	0.1	-5.6	37.1*
CCOC(=O)c1cc(=O)[nH]c2ccccc12	-3.8	2.5	-3.7	-4.7	x	x	x	x
Cc1c(OCC(=O)NCCCN2CCOCC2)ccc2c3c(c(=O)oc12)CCC3	-2.7	1.0	25.0*	0.6	-2.5	1.2	-14.1	36.5*
Cc1ccc(NC(=S)NCc2cccnc2)cc1	-4.4	-1.2	-0.1	10.2	x	x	x	x

Source: PubChem BioAssay
